Test results from ChEMBL document CHEMBL2434935, “Design, syntheses, and characterization of pharmacophore based chemokine receptor CCR5 antagonists as anti prostate cancer agents” (Eur J Med Chem, 2013).
Calls of active or inactive are those of the source. The calls are words filed in the database; no cut-off is given here.

How the values were obtained:
[1] = test system: M12; experiment: (§1) Antiproliferative activity against human M12 cells after 72 hrs by WST-1 assay; assay type: functional
Outline: (§2)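 PC-3 cells kept in serum-free RPMI with L-glutamine, ITS and gentamicin plus 10% FBS. M12 cells got 5% FBS, then after 24 h serum-free medium with 0.01% EGF. Cells plated at 1000/well; after 24 h, drugs added at various concentrations in PBS (controls PBS) for 72 h. Medium then replaced with serum-free medium:WST-1 9:1, absorbance read after 3 h. Non-linear regression fit; mean ± S.E.M., ≥3 experiments in triplicate.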

[2] = test system: PC-3; experiment: Antiproliferative activity against human PC3 cells after 72 hrs by WST-1 assay; assay type: functional; details: for EC50: PC-3, 72 h, read-out: ED50 (the source's name); outline: as §2
[3] = Cytotoxicity against mouse NIH/3T3 cells after 48 hrs by neutral red dye uptake assay; assay type: cell-based, NIH3T3; details: read-out: TC50
Outline: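 NIH-3T3 mouse embryonic fibroblasts grown in medium with 10% newborn calf serum and 1% penicillin:streptomycin. Compounds at various concentrations in DMEM dilution medium for 48 h. After HBSS wash, neutral red 25 µg/mL in DMEM/5% NBCS for 3 ± 0.1 h. Dye extracted with 50% ethanol/1% acetic acid, shaken 20 min, absorbance 540 nm. TC50 by non-linear regression.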

[4] = molecular target: T1, C-C chemokine receptor type 5 (Homo sapiens, UniProt P51681); experiment: Agonist activity at CCR5 (unknown origin) expressed in MOLT4 cells transfected with Gqi5 assessed as induction of calcium ion mobilization after 15 mins by microplate reader method; assay type: functional, cell-based; details: MOLT-4
Outline: (§3)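 CCR5-MOLT-4 cells transfected with Gqi5 (Lipofectamine 2000), kept in RPMI 1640/10% FBS with penicillin, streptomycin and 1 mg/mL G418 at 37 °C, 5% CO2. At 48 h post-transfection the cells were resuspended in 50:1 HBSS:HEPES buffer and loaded with Fluo4-AM plus probenecid for 45 min. Ligands were added at varying concentrations for 15 min, then RANTES or buffer was added at 16 s. Fluorescence was read at 494/516 nm for 120 s.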
Target sequence in this assay (P51681 whole entry, looked up): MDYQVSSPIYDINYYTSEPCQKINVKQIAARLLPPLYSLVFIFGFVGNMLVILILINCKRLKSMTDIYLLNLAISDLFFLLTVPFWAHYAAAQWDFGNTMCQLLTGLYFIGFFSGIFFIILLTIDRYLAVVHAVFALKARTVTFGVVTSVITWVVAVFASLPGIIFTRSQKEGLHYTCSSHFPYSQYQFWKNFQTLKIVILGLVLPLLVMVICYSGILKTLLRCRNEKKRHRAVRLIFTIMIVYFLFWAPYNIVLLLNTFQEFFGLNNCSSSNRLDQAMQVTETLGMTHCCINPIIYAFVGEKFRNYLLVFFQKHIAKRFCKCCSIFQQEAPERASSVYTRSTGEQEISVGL

[5] = molecular target: T1, C-C chemokine receptor type 5; experiment: Antagonist activity at CCR5 (unknown origin) expressed in MOLT4 cells transfected with Gqi5 assessed as inhibition of RANTES-induced calcium ion mobilization after 15 mins by microplate reader method; assay type: functional, cell-based, MOLT-4; details: for inhibition: MOLT-4; outline: as §3
[6] = as §1; assay type: functional; details: M12, 72 h, read-out: ED50 (the source's name); outline: as §2

SMILES | EC50 [2] [µM] | Activity [4] | IC50 [5] [µM] | inhibition [5] | Activity [1] | Activity [2] | CC50 at 48 h [3] [µM] | EC50 [6] [µM]
CCOc1ccc(C2CCN(Cc3ccc(N(CC)CC)cc3)CC2)cc1NC(=O)c1cnccn1 | 77 | inactive | 51.8 | Dose-dependent effect | Dose-dependent effect | Dose-dependent effect | 46.9 | 18.7
COc1ccc(C2CCN(Cc3ccc([N+](=O)[O-])cc3)CC2)cc1NC(=O)c1cnccn1 |  | inactive | 73 | Dose-dependent effect |  |  |  | 
CCOc1ccc(C2CCN(Cc3ccc(NC(C)=O)cc3)CC2)cc1NC(=O)c1cnccn1 | 50 | inactive | 47 | Dose-dependent effect | Dose-dependent effect | Dose-dependent effect | > 100 | 58
COc1ccc(C2CCN(Cc3ccc(NC(C)=O)cc3)CC2)cc1NC(=O)c1cnccn1 |  | inactive | 59 | Dose-dependent effect |  |  |  | 
CCN(CC)c1ccc(CN2CCC(c3ccc(OC(C)C)c(NC(=O)c4cnccn4)c3)CC2)cc1 |  | inactive | 61 | Dose-dependent effect |  |  |  | 
COc1ccc(C2CCN(Cc3ccc(N)cc3)CC2)cc1NC(=O)c1ccccc1 |  | inactive | 77 | Dose-dependent effect |  |  |  | 
COc1ccc(C2CCN(Cc3ccc([N+](=O)[O-])cc3)CC2)cc1NC(=O)c1ccccc1 |  | inactive | 28.7 | Dose-dependent effect |  |  |  | 
CCOc1ccc(C2CCN(Cc3ccc(N(CC)CC)cc3)CC2)cc1NC(=O)c1ccccc1 | 86.6 | inactive | 64 | Dose-dependent effect | Dose-dependent effect | Dose-dependent effect | 49.5 | 15.9
CC(C)Oc1ccc(C2CCN(Cc3ccc(N)cc3)CC2)cc1NC(=O)c1ccccc1 |  | inactive | 66.2 | Dose-dependent effect |  |  |  | 
CCOc1ccc(C2CCN(Cc3ccc([N+](=O)[O-])cc3)CC2)cc1NC(=O)c1ccccc1 |  | inactive | 28 | Dose-dependent effect |  |  |  | 

Further molecules by falling IC50 [5], results first:

EC50 [2] [µM] | Activity [4] | IC50 [5] [µM] | inhibition [5] | SMILES | Activity [1] | Activity [2] | CC50 at 48 h [3] [µM] | EC50 [6] [µM]
 | inactive | 138 | Dose-dependent effect | CCN(CC)c1ccc(CN2CCC(c3ccc(OC(C)C)c(NC(=O)c4ccccc4)c3)CC2)cc1 |  |  |  | 
 | inactive | 115 | Dose-dependent effect | CCOc1ccc(C2CCN(Cc3ccc(NC(C)=O)cc3)CC2)cc1NC(=O)c1ccccc1 |  |  |  | 
 | inactive | 92.2 | Dose-dependent effect | CC(=O)Nc1ccc(CN2CCC(c3ccc(OC(C)C)c(NC(=O)c4ccccc4)c3)CC2)cc1 |  |  |  | 
 | inactive | 90 | Dose-dependent effect | CCN(CC)c1ccc(CN2CCC(c3ccc(OC)c(NC(=O)c4ccccc4)c3)CC2)cc1 |  |  |  | 
 | inactive | 88.1 | Dose-dependent effect | CC(=O)Nc1ccc(CN2CCC(c3ccc(OC(C)C)c(NC(=O)c4cnccn4)c3)CC2)cc1 |  |  |  | 
 | inactive | 77.8 | Dose-dependent effect | CC(C)Oc1ccc(C2CCN(Cc3ccc(N)cc3)CC2)cc1NC(=O)c1cnccn1 |  |  |  | 
60 | inactive | 70.8 | Dose-dependent effect | COc1ccc(C2CCN(Cc3ccc(NC(C)=O)cc3)CC2)cc1NC(=O)c1ccccc1 | Dose-dependent effect | Dose-dependent effect | 92.2 | 79.9
 | inactive | 65.7 | Dose-dependent effect | CC(C)Oc1ccc(C2CCN(Cc3ccc([N+](=O)[O-])cc3)CC2)cc1NC(=O)c1cnccn1 |  |  |  | 
 | inactive | 63 | Dose-dependent effect | CCOc1ccc(C2CCN(Cc3ccc(N)cc3)CC2)cc1NC(=O)c1ccccc1 |  |  |  | 
109 | inactive | 61 | Dose-dependent effect | CCOc1ccc(C2CCN(Cc3ccc([N+](=O)[O-])cc3)CC2)cc1NC(=O)c1cnccn1 | Dose-dependent effect | Dose-dependent effect | > 100 | 
 | inactive | 56 | Dose-dependent effect | CCN(CC)c1ccc(CN2CCC(c3ccc(OC)c(NC(=O)c4cnccn4)c3)CC2)cc1 |  |  |  | 
 | inactive | 45 | Dose-dependent effect | CC(C)Oc1ccc(C2CCN(Cc3ccc([N+](=O)[O-])cc3)CC2)cc1NC(=O)c1ccccc1 |  |  |  | 
 | inactive | 43.5 | Dose-dependent effect | CCOc1ccc(C2CCN(Cc3ccc(N)cc3)CC2)cc1NC(=O)c1cnccn1 |  |  |  | 
72.3 | inactive | 38.8 | Dose-dependent effect | COc1ccc(C2CCN(Cc3ccc(N)cc3)CC2)cc1NC(=O)c1cnccn1 | Dose-dependent effect | Dose-dependent effect | > 100 | 73.7
